In ChEMBL document CHEMBL4715736, “Identification of anticancer agents based on the thieno[2,3-b]pyridine and 1H-pyrazole molecular scaffolds” (2016):

What was measured:
Type in all cases: functional
[1] = test system: HT-29; test: Growth inhibition of human HT-29 cells incubated for 48 hrs by sulforhodamine B assay
Outline: (§1)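 NCI60 panel at the NCI Developmental Therapeutics Program. Only compounds active in the 10 µM screen went to dose-response testing. GI50, the concentration giving 50% of maximal inhibition of proliferation, and TGI, the concentration giving total growth inhibition, were derived from the dose-response curves.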

[2] = test system: NCI/ADR-RES; test: Growth inhibition of human NCI/ADR-RES cells assessed as cell growth at 1 uM incubated for 48 hrs by sulforhodamine B assay relative to control; details: read-out: Activity
[3] = test system: NCI-H23; test: Growth inhibition of human NCI-H23 cells incubated for 48 hrs by sulforhodamine B assay; outline: as §1
[4] = test system: SR; test: Growth inhibition of human SR cells assessed as cell growth at 100 uM incubated for 48 hrs by sulforhodamine B assay relative to control; details: read-out: Activity
[5] = test system: Hs-578T; test: Growth inhibition of human Hs-578T cells assessed as cell growth at 1 uM incubated for 48 hrs by sulforhodamine B assay relative to control; details: read-out: Activity
[6] = test system: HOP-62; test: Growth inhibition of human HOP-62 cells assessed as cell growth at 0.01 uM incubated for 48 hrs by sulforhodamine B assay relative to control; details: read-out: Activity
[7] = test system: SN12C; test: Growth inhibition of human SN12C cells assessed as cell growth at 100 uM incubated for 48 hrs by sulforhodamine B assay relative to control; details: read-out: Activity
[8] = test system: SN12C; test: Growth inhibition of human SN12C cells incubated for 48 hrs by sulforhodamine B assay; details: for CC50: read-out: LC50 (the source's name)
Outline: (§2)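 NCI DTP 60-line human tumour panel. Dose-response curves were run only for ligands active in the initial 10 µM screen. GI50 (concentration giving 50% of maximal inhibition of proliferation) and TGI (concentration giving total growth inhibition) were derived from these curves.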

[9] = test system: MDA-MB-435; test: Growth inhibition of human MDA-MB-435 cells assessed as cell growth at 0.1 uM incubated for 48 hrs by sulforhodamine B assay relative to control; details: read-out: Activity
[10] = test system: SF-295; test: Growth inhibition of human SF-295 cells incubated for 48 hrs by sulforhodamine B assay; outline: as §2
[11] = test system: NCI-H460; test: Growth inhibition of human NCI-H460 cells assessed as cell growth at 1 uM incubated for 48 hrs by sulforhodamine B assay relative to control; details: read-out: Activity
[12] = test system: SK-MEL-2; test: Growth inhibition of human SK-MEL-2 cells incubated for 48 hrs by sulforhodamine B assay; outline: as §2
[13] = test system: SF-539; test: Growth inhibition of human SF-539 cells assessed as cell growth at 0.01 uM incubated for 48 hrs by sulforhodamine B assay relative to control; details: read-out: Activity
[14] = test system: KM12; test: Growth inhibition of human KM12 cells assessed as cell growth at 0.01 uM incubated for 48 hrs by sulforhodamine B assay relative to control; details: read-out: Activity
[15] = test system: A498; test: Growth inhibition of human A498 cells assessed as cell growth at 0.01 uM incubated for 48 hrs by sulforhodamine B assay relative to control; details: read-out: Activity
Outline: (§3)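 NCI Developmental Therapeutics Program NCI60 panel. Compounds that were active in the 10 µM one-dose screen went on to dose–response testing. Growth at each concentration is expressed relative to untreated control (100%). GI50 (concentration giving 50% of maximal inhibition of proliferation) and TGI (concentration giving total growth inhibition) were derived from the curves.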

[16] = test system: MCF7; test: Growth inhibition of human MCF7 cells assessed as cell growth at 0.1 uM incubated for 48 hrs by sulforhodamine B assay relative to control; details: read-out: Activity
[17] = test system: SNB-19; test: Growth inhibition of human SNB-19 cells assessed as cell growth at 1 uM incubated for 48 hrs by sulforhodamine B assay relative to control; details: read-out: Activity
[18] = test system: ACHN; test: Growth inhibition of human ACHN cells assessed as cell growth at 0.1 uM incubated for 48 hrs by sulforhodamine B assay relative to control; details: read-out: Activity
[19] = test system: SF-268; test: Growth inhibition of human SF-268 cells assessed as cell growth at 100 uM incubated for 48 hrs by sulforhodamine B assay relative to control; details: read-out: Activity
[20] = test system: UACC-62; test: Growth inhibition of human UACC-62 cells assessed as cell growth at 100 uM incubated for 48 hrs by sulforhodamine B assay relative to control; details: read-out: Activity
[21] = test system: RXF 393; test: Growth inhibition of human RXF 393 cells assessed as cell growth at 0.1 uM incubated for 48 hrs by sulforhodamine B assay relative to control; details: read-out: Activity
[22] = test system: RPMI-8226; test: Growth inhibition of human RPMI-8226 cells assessed as cell growth at 0.01 uM incubated for 48 hrs by sulforhodamine B assay relative to control; details: read-out: Activity
[23] = test system: SF-539; test: Growth inhibition of human SF-539 cells assessed as cell growth at 100 uM incubated for 48 hrs by sulforhodamine B assay relative to control; details: read-out: Activity
[24] = test system: COLO 205; test: Growth inhibition of human COLO 205 cells incubated for 48 hrs by sulforhodamine B assay; outline: as §3
[25] = test system: SF-539; test: Growth inhibition of human SF-539 cells assessed as cell growth at 1 uM incubated for 48 hrs by sulforhodamine B assay relative to control; details: read-out: Activity
[26] = test system: SW-620; test: Growth inhibition of human SW-620 cells assessed as cell growth at 0.01 uM incubated for 48 hrs by sulforhodamine B assay relative to control; details: read-out: Activity
[27] = test system: MDA-MB-231; test: Growth inhibition of human MDA-MB-231 cells assessed as cell growth at 0.1 uM incubated for 48 hrs by sulforhodamine B assay relative to control; details: read-out: Activity
[28] = test system: LOX IMVI; test: Growth inhibition of human LOX IMVI cells incubated for 48 hrs by sulforhodamine B assay; outline: as §1
[29] = test system: SNB-75; test: Growth inhibition of human SNB-75 cells assessed as cell growth at 1 uM incubated for 48 hrs by sulforhodamine B assay relative to control; details: read-out: Activity
[30] = test system: PC-3; test: Growth inhibition of human PC-3 cells assessed as cell growth at 1 uM incubated for 48 hrs by sulforhodamine B assay relative to control; details: read-out: Activity
[31] = test system: HCT-15; test: Growth inhibition of human HCT-15 cells assessed as cell growth at 0.1 uM incubated for 48 hrs by sulforhodamine B assay relative to control; details: read-out: Activity
[32] = test system: A498; test: Growth inhibition of human A498 cells assessed as cell growth at 1 uM incubated for 48 hrs by sulforhodamine B assay relative to control; details: read-out: Activity; outline: as §3
[33] = test system: BT-549; test: Growth inhibition of human BT-549 cells assessed as cell growth at 100 uM incubated for 48 hrs by sulforhodamine B assay relative to control; details: read-out: Activity
[34] = test system: SF-295; test: Growth inhibition of human SF-295 cells assessed as cell growth at 100 uM incubated for 48 hrs by sulforhodamine B assay relative to control; details: read-out: Activity
[35] = test system: NCI-H322M; test: Growth inhibition of human NCI-H322M cells assessed as cell growth at 100 uM incubated for 48 hrs by sulforhodamine B assay relative to control; details: read-out: Activity

With `Nc1c(C(=O)Nc2ccccc2)sc2nc3c(cc12)CN(Cc1ccccc1)CC3` the GI50 [1] was 24.7 µM, the LC50 [1] was over 100 µM and the TGI [1] was over 100 µM. The growth at 1 µM [2] was 98%, the GI50 [3] was 21.7 µM and the LC50 (50% lethal concentration) [3] was over 100 µM. It also gave a TGI [3] of over 100 µM, a growth at 100 µM [4] of 19% and a growth at 1 µM [5] of 78%. It also gave a growth at 0.01 µM [6] of 89%, a growth at 100 µM [7] of 47% and a GI50 [8] of 65.7 µM. The TGI [8] was over 100 µM, the CC50 [8] was over 100 µM and the growth at 0.1 µM [9] was 85%. The GI50 [10] was 5.45 µM, the LC50 (concentration killing 50% of cells) [10] was over 100 µM and the TGI [10] was over 100 µM. The growth at 1 µM [11] was 91%, the GI50 [12] was 20.3 µM and the LC50 [12] was over 100 µM. It also gave a TGI [12] of over 100 µM, a growth at 0.01 µM [13] of 96% and a growth at 0.01 µM [14] of 100%. For the same compound, the growth at 0.01 µM [15] was 91%, the growth at 0.1 µM [16] was 86% and the growth at 1 µM [17] was 88%. For the same compound, the growth at 0.1 µM [18] was 91%, the growth at 100 µM [19] was 9% and the growth at 100 µM [20] was 6%. It also gave a growth at 0.1 µM [21] of 94%, a growth at 0.01 µM [22] of 97% and a growth at 100 µM [23] of 11%. The GI50 [24] was 24 µM, the LC50 (concentration killing 50% of cells) [24] was over 100 µM and the TGI [24] was over 100 µM. The growth at 1 µM [25] was 83%, the growth at 0.01 µM [26] was 98% and the growth at 0.1 µM [27] was 100%. The GI50 [28] was 10.5 µM, the LC50 [28] was over 100 µM and the TGI [28] was over 100 µM. The growth at 1 µM [29] was 64%, the growth at 1 µM [30] was 89% and the growth at 0.1 µM [31] was 97%. For the same compound, the growth at 1 µM [32] was 72%, the growth at 100 µM [33] was -2% and the growth at 100 µM [34] was 12%. It also gave a growth at 100 µM [35] of 59%.

Work on `Cc1cccc(NC(=O)c2sc3nc4c(cc3c2N)C(=O)CCC4)c1` yielded a GI50 [1] of 0.199 µM, an LC50 [1] of at least 100 µM and a TGI [1] of at least 100 µM. The growth at 1 µM [2] was 15%, the GI50 [3] was 0.481 µM and the LC50 (50% lethal concentration) [3] was over 100 µM. It also gave a TGI [3] of at least 100 µM, a growth at 1 µM [5] of 11% and a growth at 0.01 µM [6] of 88%. For the same compound, the growth at 100 µM [7] was -33%, the GI50 [8] was 0.695 µM and the TGI [8] was at least 100 µM. For the same compound, the CC50 [8] was over 100 µM, the growth at 0.1 µM [9] was 4% and the GI50 [10] was 0.175 µM. It also gave an LC50 (concentration killing 50% of cells) [10] of over 100 µM, a TGI [10] of at least 100 µM and a growth at 1 µM [11] of 8%. The GI50 [12] was 0.254 µM, the LC50 [12] was over 100 µM and the TGI [12] was over 100 µM. For the same compound, the growth at 0.01 µM [13] was 90%, the growth at 0.01 µM [14] was 95% and the growth at 0.01 µM [15] was 68%. It also gave a growth at 0.1 µM [16] of 56%, a growth at 1 µM [17] of 33% and a growth at 0.1 µM [18] of 91%. It also gave a growth at 100 µM [19] of -12%, a growth at 100 µM [20] of 33% and a growth at 0.1 µM [21] of 69%. The growth at 0.01 µM [22] was 99%, the growth at 100 µM [23] was -25% and the GI50 [24] was 0.197 µM. It also gave an LC50 (concentration killing 50% of cells) [24] of over 100 µM, a TGI [24] of at least 100 µM and a growth at 1 µM [25] of -38%. For the same compound, the growth at 0.01 µM [26] was 94%, the growth at 0.1 µM [27] was 76% and the GI50 [28] was 0.0118 µM. The LC50 [28] was over 100 µM, the TGI [28] was at least 100 µM and the growth at 1 µM [29] was 6%. For the same compound, the growth at 1 µM [30] was 29%, the growth at 0.1 µM [31] was 48% and the growth at 1 µM [32] was -11%. The growth at 100 µM [33] was -11%, the growth at 100 µM [34] was 7% and the growth at 100 µM [35] was -22%.
